Laboratory results as given in ChEMBL document CHEMBL1150387, “Development and experimental validation of a docking strategy for the generation of kinase-targeted libraries” (J Med Chem, 2008).

What was measured:
[1] = biological target: T1, Serine/threonine-protein kinase Chk1 (Homo sapiens) (UniProt O14757); assay: Inhibition of CHK1 at 10 uM by HTRF assay relative to control
T1 sequence (whole entry): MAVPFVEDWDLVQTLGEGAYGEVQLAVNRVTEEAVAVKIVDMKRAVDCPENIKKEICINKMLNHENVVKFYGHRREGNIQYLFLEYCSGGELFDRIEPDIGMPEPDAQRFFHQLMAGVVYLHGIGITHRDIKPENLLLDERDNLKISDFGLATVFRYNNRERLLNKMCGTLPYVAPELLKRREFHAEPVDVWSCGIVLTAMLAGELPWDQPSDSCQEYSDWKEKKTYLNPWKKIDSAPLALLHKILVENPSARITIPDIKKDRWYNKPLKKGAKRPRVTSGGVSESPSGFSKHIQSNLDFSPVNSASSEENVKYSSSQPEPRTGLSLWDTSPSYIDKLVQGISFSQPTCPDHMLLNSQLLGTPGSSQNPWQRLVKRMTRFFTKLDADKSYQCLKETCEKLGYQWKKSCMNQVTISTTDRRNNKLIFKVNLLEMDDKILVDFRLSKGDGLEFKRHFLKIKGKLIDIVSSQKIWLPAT
How it was run: (§1)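 HTRF kinase assay, one panel of kinases. Inhibitor stock 50 µM in 100% DMSO; tested at 10 µM. ATP and substrate at final levels near Km. Final buffer: 50 mM Hepes/NaOH pH 7.4, 40 µM Na3VO4, 0.005% Tween-20, 1 mM DTT, MnCl2 or MgCl2 at kinase-dependent levels. Started by adding ATP/substrate. Reaction run at room temperature, time varied by kinase. Detection mix in 50 mM Hepes pH 7.4, 0.1% BSA, 150 mM KF, incubated ≥1 h at room temperature. Activity expressed as % of uninhibited control; n=2.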

[2] = biological target: Calcium/calmodulin-dependent protein kinase type II subunit alpha (Homo sapiens) (UniProt Q9UQM7); assay: Inhibition of CaMK2alpha at 10 uM by HTRF assay relative to control; how it was run: as §1
[3] = Inhibition of AMPKalpha at 10 uM by HTRF assay relative to control; how it was run: as §1
[4] = biological target: T2, Mitogen-activated protein kinase 12 (Homo sapiens) (UniProt P53778); assay: Inhibition of p38-gamma at 10 uM by HTRF assay relative to control; how it was run: as §1
T2 sequence (whole entry): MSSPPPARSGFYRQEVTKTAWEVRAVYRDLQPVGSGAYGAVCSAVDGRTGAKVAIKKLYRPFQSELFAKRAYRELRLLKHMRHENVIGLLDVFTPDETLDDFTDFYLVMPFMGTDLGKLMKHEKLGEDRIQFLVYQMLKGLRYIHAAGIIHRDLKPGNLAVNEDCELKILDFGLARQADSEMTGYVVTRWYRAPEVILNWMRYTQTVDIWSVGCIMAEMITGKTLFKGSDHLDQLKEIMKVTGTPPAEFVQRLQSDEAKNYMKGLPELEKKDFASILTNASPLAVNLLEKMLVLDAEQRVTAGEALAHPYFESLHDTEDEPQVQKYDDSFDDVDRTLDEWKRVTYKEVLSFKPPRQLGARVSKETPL

[5] = biological target: Protein kinase C gamma type (Homo sapiens) (UniProt P05129); assay: Inhibition of PKCgamma at 10 uM by HTRF assay relative to control; how it was run: as §1
[6] = biological target: Cyclin-dependent kinase 2 (Homo sapiens) (UniProt P24941); assay: Inhibition of CDK2 at 10 uM by HTRF assay relative to control; how it was run: as §1
[7] = biological target: Proto-oncogene tyrosine-protein kinase Src (Homo sapiens) (UniProt P12931); assay: Inhibition of Src at 10 uM by HTRF assay relative to control; how it was run: as §1
[8] = Inhibition of PKA at 10 uM by HTRF assay relative to control; how it was run: as §1
[9] = biological target: Tyrosine-protein kinase Fes/Fps (Homo sapiens) (UniProt P07332); assay: Inhibition of FES at 10 uM by HTRF assay relative to control; how it was run: as §1
[10] = biological target: Protein kinase C alpha type (Homo sapiens) (UniProt P17252); assay: Inhibition of PKCalpha at 10 uM by HTRF assay relative to control; how it was run: as §1
[11] = biological target: Receptor-type tyrosine-protein kinase FLT3 (Homo sapiens) (UniProt P36888); assay: Inhibition of FLT3 at 10 uM by HTRF assay relative to control; how it was run: as §1
[12] = biological target: Platelet-derived growth factor receptor beta (Homo sapiens) (UniProt P09619); assay: Inhibition of PDGFRbeta at 10 uM by HTRF assay relative to control; how it was run: as §1
[13] = biological target: Focal adhesion kinase 1 (Homo sapiens) (UniProt Q05397); assay: Inhibition of FAK at 10 uM by HTRF assay relative to control; how it was run: as §1

Platelet-derived growth factor receptor beta (Homo sapiens), sequence (P09619 whole entry): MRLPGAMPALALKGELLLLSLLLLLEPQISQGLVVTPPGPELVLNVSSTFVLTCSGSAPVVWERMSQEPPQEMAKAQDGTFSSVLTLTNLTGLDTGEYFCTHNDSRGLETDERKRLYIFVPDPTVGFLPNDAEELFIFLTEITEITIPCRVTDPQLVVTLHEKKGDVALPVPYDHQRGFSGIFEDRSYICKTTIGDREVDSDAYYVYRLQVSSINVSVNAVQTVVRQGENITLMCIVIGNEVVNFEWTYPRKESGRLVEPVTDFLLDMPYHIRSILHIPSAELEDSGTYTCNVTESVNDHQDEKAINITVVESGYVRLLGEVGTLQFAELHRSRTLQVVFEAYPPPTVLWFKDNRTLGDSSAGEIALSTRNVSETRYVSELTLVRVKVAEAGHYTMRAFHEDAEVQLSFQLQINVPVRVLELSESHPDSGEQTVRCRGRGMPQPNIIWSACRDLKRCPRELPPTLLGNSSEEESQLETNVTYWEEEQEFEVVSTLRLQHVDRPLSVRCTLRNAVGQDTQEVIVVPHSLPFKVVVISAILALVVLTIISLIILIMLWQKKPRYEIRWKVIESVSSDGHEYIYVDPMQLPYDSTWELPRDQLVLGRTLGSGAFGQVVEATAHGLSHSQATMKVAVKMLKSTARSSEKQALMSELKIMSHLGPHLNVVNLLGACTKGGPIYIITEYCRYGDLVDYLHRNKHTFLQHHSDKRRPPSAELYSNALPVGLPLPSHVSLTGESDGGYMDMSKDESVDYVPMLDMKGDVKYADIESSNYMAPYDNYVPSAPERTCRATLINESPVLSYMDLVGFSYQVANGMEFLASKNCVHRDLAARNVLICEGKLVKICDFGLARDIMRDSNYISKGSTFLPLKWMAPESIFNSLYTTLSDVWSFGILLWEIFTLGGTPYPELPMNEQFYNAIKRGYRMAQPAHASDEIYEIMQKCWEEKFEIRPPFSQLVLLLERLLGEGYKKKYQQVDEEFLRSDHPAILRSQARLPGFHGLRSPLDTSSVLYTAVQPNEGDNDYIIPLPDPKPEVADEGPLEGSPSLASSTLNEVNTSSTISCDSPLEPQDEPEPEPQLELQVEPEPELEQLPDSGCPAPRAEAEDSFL
Receptor-type tyrosine-protein kinase FLT3 (Homo sapiens), sequence (P36888 whole entry): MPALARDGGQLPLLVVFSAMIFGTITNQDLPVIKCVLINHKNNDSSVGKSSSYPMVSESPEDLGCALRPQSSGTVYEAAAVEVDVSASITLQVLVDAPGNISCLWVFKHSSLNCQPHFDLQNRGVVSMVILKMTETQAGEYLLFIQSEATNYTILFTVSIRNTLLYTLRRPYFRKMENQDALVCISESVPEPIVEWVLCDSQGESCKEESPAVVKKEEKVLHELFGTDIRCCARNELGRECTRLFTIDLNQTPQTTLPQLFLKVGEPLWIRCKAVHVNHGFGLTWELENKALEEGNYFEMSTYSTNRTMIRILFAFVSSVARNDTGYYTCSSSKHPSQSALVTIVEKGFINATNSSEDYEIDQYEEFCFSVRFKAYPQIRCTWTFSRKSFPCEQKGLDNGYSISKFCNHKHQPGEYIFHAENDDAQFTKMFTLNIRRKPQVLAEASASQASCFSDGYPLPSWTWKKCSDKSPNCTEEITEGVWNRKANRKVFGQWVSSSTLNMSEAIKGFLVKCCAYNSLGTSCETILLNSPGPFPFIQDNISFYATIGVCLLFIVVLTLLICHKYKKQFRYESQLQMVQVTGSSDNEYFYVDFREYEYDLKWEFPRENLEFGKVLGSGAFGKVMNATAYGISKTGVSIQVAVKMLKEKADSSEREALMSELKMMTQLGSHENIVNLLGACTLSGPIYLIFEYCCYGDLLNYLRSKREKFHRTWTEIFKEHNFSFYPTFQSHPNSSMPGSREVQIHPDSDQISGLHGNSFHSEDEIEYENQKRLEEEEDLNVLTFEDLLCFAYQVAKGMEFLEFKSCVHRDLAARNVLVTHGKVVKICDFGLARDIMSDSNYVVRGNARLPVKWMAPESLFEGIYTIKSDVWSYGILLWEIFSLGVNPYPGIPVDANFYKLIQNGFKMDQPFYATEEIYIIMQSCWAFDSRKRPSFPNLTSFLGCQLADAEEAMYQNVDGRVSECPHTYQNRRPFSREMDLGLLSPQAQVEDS
Proto-oncogene tyrosine-protein kinase Src (Homo sapiens), sequence (P12931 2-536 limits assumed): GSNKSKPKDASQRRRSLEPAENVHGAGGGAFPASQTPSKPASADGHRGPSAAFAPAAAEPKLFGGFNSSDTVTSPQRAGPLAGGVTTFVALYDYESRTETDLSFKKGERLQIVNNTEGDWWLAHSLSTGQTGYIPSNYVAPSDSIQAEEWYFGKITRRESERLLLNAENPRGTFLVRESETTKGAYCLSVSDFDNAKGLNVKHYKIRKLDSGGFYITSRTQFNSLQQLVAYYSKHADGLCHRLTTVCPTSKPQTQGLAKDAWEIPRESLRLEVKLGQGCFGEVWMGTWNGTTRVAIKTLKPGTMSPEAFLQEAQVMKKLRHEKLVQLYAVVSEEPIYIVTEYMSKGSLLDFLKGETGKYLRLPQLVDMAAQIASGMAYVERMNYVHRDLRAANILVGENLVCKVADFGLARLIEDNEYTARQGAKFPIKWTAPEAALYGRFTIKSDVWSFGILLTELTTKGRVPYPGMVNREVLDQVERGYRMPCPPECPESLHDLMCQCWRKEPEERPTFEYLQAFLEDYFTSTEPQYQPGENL
Tyrosine-protein kinase Fes/Fps (Homo sapiens), sequence (P07332 whole entry): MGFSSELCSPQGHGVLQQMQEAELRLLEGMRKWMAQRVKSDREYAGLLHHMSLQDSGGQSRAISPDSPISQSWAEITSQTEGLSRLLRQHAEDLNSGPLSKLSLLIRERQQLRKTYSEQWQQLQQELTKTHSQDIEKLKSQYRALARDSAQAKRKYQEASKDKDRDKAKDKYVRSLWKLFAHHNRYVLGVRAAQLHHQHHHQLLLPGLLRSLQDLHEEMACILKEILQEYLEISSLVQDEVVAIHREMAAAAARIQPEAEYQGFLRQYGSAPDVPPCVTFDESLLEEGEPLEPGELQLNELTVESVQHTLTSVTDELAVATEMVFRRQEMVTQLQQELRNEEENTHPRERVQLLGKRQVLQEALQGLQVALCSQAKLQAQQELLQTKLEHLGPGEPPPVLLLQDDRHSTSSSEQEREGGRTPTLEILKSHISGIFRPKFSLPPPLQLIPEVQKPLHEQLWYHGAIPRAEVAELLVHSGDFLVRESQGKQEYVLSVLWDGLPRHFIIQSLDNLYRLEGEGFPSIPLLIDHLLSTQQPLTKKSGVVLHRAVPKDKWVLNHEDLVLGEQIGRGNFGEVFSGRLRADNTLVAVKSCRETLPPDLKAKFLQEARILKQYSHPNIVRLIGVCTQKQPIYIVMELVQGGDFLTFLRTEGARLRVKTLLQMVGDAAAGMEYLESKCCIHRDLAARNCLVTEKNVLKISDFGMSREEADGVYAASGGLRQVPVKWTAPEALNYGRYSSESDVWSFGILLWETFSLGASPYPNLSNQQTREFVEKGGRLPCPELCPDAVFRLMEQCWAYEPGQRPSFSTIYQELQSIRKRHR

| Structure (SMILES) | inhibition [1] | inhibition [2] | inhibition [3] | inhibition [4] | inhibition [5] | inhibition [6] | inhibition [7] | inhibition [8] | inhibition [9] | inhibition [10] | inhibition [11] | inhibition [12] | inhibition [13] |
| --- | --- | --- | --- | --- | --- | --- | --- | --- | --- | --- | --- | --- | --- |
| O=C(NC[C@@H]1CCCO1)c1cccc(Nc2nccc(Nc3ccc4ncsc4c3)n2)c1 | 2% | 0% | 36% | 3% | 30% | 38% | 97% | 4% | 90% | 1% | 99% | 98% | 99% |
| COc1ccc(NC(=O)Cc2ccc(Nc3cc(N(C)c4cccc(C)c4)ncn3)cc2)cn1 | 4% | 0% | 2% | 1% | 5% | 6% | 1% | 0% | 0% | 0% | 11% | 22% | 5% |
| COc1cccc(Nc2cc(N3CCC[C@H]3C(=O)NCCN3CCCCC3)nc(N)n2)c1 | 3% | 0% | 0% | 0% | 2% | 12% | 1% | 0% | 4% | 5% | 0% | 8% | 4% |
| COC[C@@H]1CCCN1C(=O)[C@@H]1CCCN1c1cc(Nc2cccc(OC)c2)nc(N)n1 | 1% | 0% | 2% | 3% | 0% | 7% | 4% | 0% | 8% | 5% | 0% | 4% | 2% |
| Nc1nc(Nc2ccc3ncsc3c2)cc(N2CCC[C@H]2C(=O)N[C@@H](CO)c2ccccc2)n1 | 2% | 0% | 20% | 1% | 1% | 1% | 0% | 1% | 3% | 0% | 0% | 6% | 7% |
| CN(CCCn1ccnc1)C(=O)[C@@H]1CCCN1c1nccc(Nc2ccccc2)n1 | 0% | 0% | 15% | 1% | 0% | 24% | 8% | 0% | 1% | 0% | 0% | 11% | 10% |
| Cc1cc(C(=O)N2CCN(c3ncnc4c3CN(Cc3ccccc3)CC4)CC2)c(C)n1C | 3% | 0% | 0% | 0% | 6% | 3% | 0% | 0% | 0% | 0% | 0% | 5% | 0% |

The remaining lines, values ahead:

| inhibition [1] | inhibition [2] | inhibition [3] | inhibition [4] | inhibition [5] | inhibition [6] | inhibition [7] | inhibition [8] | inhibition [9] | inhibition [10] | inhibition [11] | inhibition [12] | inhibition [13] | Structure (SMILES) |
| --- | --- | --- | --- | --- | --- | --- | --- | --- | --- | --- | --- | --- | --- |
| 5% | 0% | 1% | 0% | 4% | 0% | 0% | 0% | 0% | 0% | 0% | 7% | 0% | O=C(c1nc(SCc2ccc(Cl)cc2)n2ccccc12)N1CCN(c2ncnc3c2CN(Cc2ccccc2)CC3)CC1 |
| 5% | 0% | 5% | 0% | 4% | 5% | 2% | 1% | 0% | 0% | 0% | 10% | 1% | O=C(c1nc(SCc2ccc(Cl)cc2)n2ccccc12)N1CCN(c2cc(Nc3cccc(Br)c3)ncn2)CC1 |
| 3% | 0% | 9% | 0% | 1% | 3% | 0% | 0% | 2% | 0% | 0% | 7% | 4% | Cc1cccc(Oc2ccnc(N3CCC[C@H]3C(=O)NCCCn3ccnc3)n2)c1 |
| 1% | 1% | 0% | 2% | 6% | 5% | 0% | 0% | 8% | 1% | 0% | 5% | 2% | CN(CCc1ccccn1)C(=O)[C@@H]1CCCN1c1nccc(Nc2ccccc2)n1 |
| 3% | 0% | 12% | 0% | 0% | 5% | 2% | 0% | 6% | 0% | 0% | 0% | 3% | Nc1nc(N2CCOCC2)cc(N2CCC(C(=O)NCCc3ccc(O)cc3)CC2)n1 |
| 3% | 0% | 0% | 3% | 2% | 20% | 26% | 0% | 22% | 0% | 13% | 33% | 20% | Cc1cccc(N(C)c2cc(Nc3cccc(C(=O)NCc4ccncc4)c3)ncn2)c1 |
